Results collected from several papers.
Each line is one published result; the experiments were not run side by side.
Target: Serine/threonine-protein kinase tousled-like 1 (TLK1, Homo sapiens, UniProt Q9UKI8)
Sequence (Q9UKI8 1-766, as in one of the studies): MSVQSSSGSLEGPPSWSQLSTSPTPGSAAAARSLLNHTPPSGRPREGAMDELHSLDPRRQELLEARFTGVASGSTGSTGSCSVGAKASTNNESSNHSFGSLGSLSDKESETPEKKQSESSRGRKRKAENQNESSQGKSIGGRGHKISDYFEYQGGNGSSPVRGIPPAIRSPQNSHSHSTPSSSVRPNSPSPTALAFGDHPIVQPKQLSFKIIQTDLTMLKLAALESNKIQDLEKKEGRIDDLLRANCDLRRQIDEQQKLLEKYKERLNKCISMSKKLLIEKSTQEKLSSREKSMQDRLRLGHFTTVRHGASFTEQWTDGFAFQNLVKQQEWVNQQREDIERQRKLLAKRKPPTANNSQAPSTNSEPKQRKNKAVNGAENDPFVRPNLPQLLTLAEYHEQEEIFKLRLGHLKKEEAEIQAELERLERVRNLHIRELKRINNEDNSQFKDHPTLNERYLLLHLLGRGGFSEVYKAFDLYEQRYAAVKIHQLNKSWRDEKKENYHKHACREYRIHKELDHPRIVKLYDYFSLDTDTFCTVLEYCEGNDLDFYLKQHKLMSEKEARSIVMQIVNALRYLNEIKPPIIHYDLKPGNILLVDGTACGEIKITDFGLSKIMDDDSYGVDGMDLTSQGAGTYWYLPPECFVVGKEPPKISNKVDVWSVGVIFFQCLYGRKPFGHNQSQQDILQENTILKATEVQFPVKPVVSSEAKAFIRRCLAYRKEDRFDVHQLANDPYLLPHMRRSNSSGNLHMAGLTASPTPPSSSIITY

Structure (SMILES)	effect on	mode	technique	concentration	measurement	value
Cc1ccc(NC(=O)c2ccc(C)c(C(F)(F)F)c2)cc1C#Cc1nn(C2CCC(O)CC2)c2ncnc(N)c12 (stereo not shown)	cell-free assay			10 µM	remaining signal	95%
COc1cc(/C=C/C(=O)CC(=O)/C=C/c2ccc(O)c(OC)c2)ccc1O	enzyme activity	inhibitor		1 µM	activity vs control	128%
COc1ccc2c(O[C@@H]3C[C@H]4C(=O)N[C@]5(C(=O)O)CC5/C=C\CCCCC[C@H](NC(=O)OC5CCCC5)C(=O)N4C3)cc(-c3csc(NC(=O)C(C)C)n3)nc2c1C (stereo partly shown)	cell-free assay		competition with immobilised ligand	1 µM	remaining binding	100%
Cc1ccc(C(=O)Nc2ccc(CN3CCN(C)CC3)c(C(F)(F)F)c2)cc1C#Cc1cnc2cccnn12	enzyme activity	inhibitor		23.5 nM	remaining activity	100%
COc1cc(Nc2cnc(C#N)c(O[C@H](C)CN(C)C)n2)ncc1-c1cnn(C)c1	enzyme activity	inhibitor	radiometric	10 µM	remaining activity	93%
COc1cc(Cl)c(C(=O)N[C@@H](CN[C@H]2CC[C@@H](N)CC2)Cc2ccc(C#N)cc2)cc1-c1ccc(CN[C@H](C)c2ccc(C)cc2)o1	enzyme activity	inhibitor		1 µM	remaining activity	94%
Cc1sc(C(=O)NC2COC2)cc1-n1cc(NC(=O)Nc2c(F)cccc2Cl)cn1	enzyme activity	inhibitor		10 µM	remaining activity	105%
CC(C)(C)c1nc(-c2cccc(NS(=O)(=O)c3c(F)cccc3F)c2F)c(-c2ccnc(N)n2)s1	enzyme activity	inhibitor	radiometric	1 µM	remaining activity	108%
O=C(N1CCS(=O)(=O)CC1)N1C[C@H](c2ccc(OC(F)(F)F)cc2)C[C@H](c2nc(C3CC3)no2)C1	cell-free assay		competition with immobilised ligand	1 µM	remaining binding	94%
Nc1ncnc2occ(-c3ccc(NC(=O)Nc4cc(C(F)(F)F)ccc4F)cc3)c12	cell-free assay	inhibitor		20 µM	remaining signal	39%
CC(C)(C)c1nc2c(s1)c1nc(N)ncc1c1ccc(NS(=O)(=O)c3c(F)cccc3F)c(F)c12	enzyme activity	inhibitor	radiometric	1 µM	remaining activity	92%
Cc1ccc(C(=O)NCc2ccsc2)cc1C#Cc1cn(C(C)C)c2ncnc(N)c12	enzyme activity	inhibitor		1 µM	activity vs control	80%
O=C(Nc1cnn(-c2csc(C(=O)NC3COC3)c2)c1)Nc1c(F)cccc1Cl	enzyme activity	inhibitor		5 µM	remaining activity	53.4%
C[C@H](c1ccnc(Nc2nc3ccc(-c4cc(N(C)C)ncn4)cc3[nH]2)c1)N1CCN(C(=O)CC(F)(F)F)CC1	cell-free assay		competition with immobilised ligand	0.1 µM	remaining binding	76%
Cc1cc(NC(=O)c2cccc3cc(-c4cccc5[nH]nc(N)c45)ccc23)ccc1F	enzyme activity	inhibitor		0.1 µM	activity vs control	88%
C[C@@H](c1cccc(C#N)c1)n1cc(Cl)cc(C(N)=O)c1=N	cell-free assay		competition with immobilised ligand	1 µM	remaining binding	100%
CN1CC(Oc2cnc(C#N)cc2-c2ccn3nc(NC(=O)C4CC4)cc3c2)C1	enzyme activity	inhibitor		1 µM	inhibition	-13%
CC(C)(O)[C@H]1CC[C@H](Nc2ccc3ncc(-c4cccc(C(F)(F)F)c4)n3n2)CC1	enzyme activity	inhibitor		1 µM	remaining activity	94.2%
Cc1cnc(NC2CCOCC2)nc1-n1cnc(C(=O)NC(CN)c2cc(F)cc(Cl)c2)c1 (stereo not shown)	enzyme activity	inhibitor	radiometric	1 µM	remaining activity	99%
